ChEMBL document CHEMBL3580545, “Steroidal Alkaloids from Veratrum nigrum Enhance Glucose Uptake in Skeletal Muscle Cells” (J Nat Prod, 2015)
Activity calls are given as the source filed them. The rule behind the calls is not given here.

Assays:
C2C12 [1] = assay: Potentiation of insulin-induced 2-deoxy-[3H]-glucose uptake in mouse C2C12 cells at 10 uM preincubated with cells followed by insulin induction for 30 mins by liquid scintillation counting analysis relative to control; format: functional
Procedure, shortened: (§1)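 Differentiated C2C12 myotubes, serum-starved 3 h then 1 h in KRPH buffer pH 7.4, given compound (0.1% DMSO), then 100 nM insulin for 30 min. 2-Deoxy-[3H]-glucose (0.5 μCi/mL) with 100 μM 2-deoxy-D-glucose taken up for 10 min. Cells washed in cold PBS, lysed in 0.1% SDS/0.5 M NaOH, scintillation counted and normalized to total protein. Mean ± SEM, three experiments in triplicate.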

[2] = molecular target: T1, Tyrosine-protein phosphatase non-receptor type 1 (Homo sapiens, UniProt P18031); assay: Inhibition of PTP1B (unknown origin) using p-nitrophenyl phosphate as substrate after 30 mins
T1 sequence (P18031 whole entry): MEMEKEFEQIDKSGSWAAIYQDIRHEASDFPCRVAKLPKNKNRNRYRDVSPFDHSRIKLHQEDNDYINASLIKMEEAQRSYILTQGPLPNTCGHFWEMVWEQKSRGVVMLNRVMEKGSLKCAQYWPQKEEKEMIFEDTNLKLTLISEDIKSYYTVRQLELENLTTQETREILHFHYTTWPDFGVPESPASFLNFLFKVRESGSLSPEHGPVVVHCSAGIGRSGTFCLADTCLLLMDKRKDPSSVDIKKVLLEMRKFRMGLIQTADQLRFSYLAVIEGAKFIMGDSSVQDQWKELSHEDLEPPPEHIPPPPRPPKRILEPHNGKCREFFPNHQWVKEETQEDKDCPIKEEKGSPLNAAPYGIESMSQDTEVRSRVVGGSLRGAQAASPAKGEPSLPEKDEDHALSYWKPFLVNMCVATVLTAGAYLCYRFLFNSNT
Procedure, shortened: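 PTP1B (source not stated) 0.05−0.1 μg with 2 mM p-nitrophenyl phosphate in 50 mM citrate pH 6.0, 0.1 M NaCl, 1 mM EDTA, 1 mM dithiothreitol, ± test compound; 37 °C for 30 min, quenched with 10 M NaOH; p-nitrophenol read at 405 nm; IC50 determined.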

C2C12 [3] = assay: Induction of 2-deoxy-[3H]-glucose uptake in mouse C2C12 cells at 10 uM after 2 hrs by liquid scintillation counting analysis relative to control; format: functional
Procedure, shortened: (§2)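 C2C12 myoblasts grown in DMEM/10% FBS, differentiated at confluence in 1% FBS DMEM to day 4. Myotubes serum-starved 3 h (0.2% BSA), 1 h in KRPH buffer pH 7.4, then compound (0.1% DMSO) for 2 h. Uptake of 0.5 μCi/mL 2-deoxy-[3H]-glucose plus 100 μM 2-deoxy-D-glucose for 10 min. Ice-cold PBS wash, SDS/NaOH lysis, scintillation counting normalized to protein. Three independent experiments in triplicate, mean ± SEM.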

C2C12 [4] = assay: Induction of 2-deoxy-[3H]-glucose uptake in mouse C2C12 cells at 30 uM after 2 hrs by liquid scintillation counting analysis; format: functional, cell-based; procedure, shortened: as §2
C2C12 [5] = assay: Potentiation of insulin-induced 2-deoxy-[3H]-glucose uptake in mouse C2C12 cells at 30 uM preincubated with cells followed by insulin induction for 30 mins by liquid scintillation counting analysis relative to control; format: functional; procedure, shortened: as §1
C2C12 [6] = assay: Induction of 2-deoxy-[3H]-glucose uptake in mouse C2C12 cells at 5 uM after 2 hrs by liquid scintillation counting analysis; format: functional, cell-based; procedure, shortened: as §2
C2C12 [7] = assay: Potentiation of insulin-induced 2-deoxy-[3H]-glucose uptake in mouse C2C12 cells at 5 uM preincubated with cells followed by insulin induction for 30 mins by liquid scintillation counting analysis; format: functional, cell-based; procedure, shortened: as §1

| SMILES | IC50 [2] [µM] | Activity (C2C12 [1]) [%] | Activity (C2C12 [3]) [%] | also measured |
| --- | --- | --- | --- | --- |
| CN(CCOc1ccc(CC2SC(=O)NC2=O)cc1)c1ccccn1 (stereo not drawn) [ROSIGLITAZONE] |  |  |  | Activity (C2C12 [4]): Active; Activity (C2C12 [5]): 47.3% |
| C[C@H]1CC[C@@H]2N(C1)C[C@H]1[C@@H]3C[C@H]4[C@@H](CC=C5C[C@@H](OC=O)CC[C@@]54C)[C@@H]3C[C@H](O)[C@@H]1[C@]2(C)O | > 30 |  |  |  |
| CC1=C2C(=O)[C@H]3[C@@H](CC[C@@H]4C[C@@H](O)C[C@@H](O)[C@@]43C)[C@@H]2CC[C@]12O[C@@H]1C[C@H](C)CN[C@H]1[C@H]2C | > 30 |  |  |  |
| C[C@@H]1CN[C@H]2[C@@H](C)[C@@]3(CC[C@@H]4C(=C[C@H]5[C@H]4CC=C4C[C@@H](O)CC[C@@]45C)[C@@]3(C)O)O[C@@H]2C1 | > 30 |  |  |  |

More lines, main results first:

| IC50 [2] [µM] | SMILES | Activity (C2C12 [1]) [%] | Activity (C2C12 [3]) [%] | also measured |
| --- | --- | --- | --- | --- |
| 4.7 | CC(=O)O[C@H]1CC[C@@]2(C)C(=CC[C@H]3c4ccc([C@H](C)[C@@H]5NC[C@@H](C)C[C@H]5O)c(C)c4C[C@@H]32)C1 | 56 | 24.8 |  |
| 11.3 | CC1=C2C(=O)[C@H]3[C@@H](CC=C4C[C@@H](OC=O)CC[C@@]43C)[C@@H]2CC[C@]12O[C@@H]1C[C@H](C)CN[C@H]1[C@H]2C | 49.9 | 15 | Activity (C2C12 [6]): Active; Activity (C2C12 [7]): Active |
